For four compounds, MIC50, MIC90 and MIC results are on record in ChEMBL document CHEMBL1255444, “In vitro antibacterial activities of JNJ-Q2, a new broad-spectrum fluoroquinolone” (Antimicrob Agents Chemother, 2010).

As a reminder, the MIC is the least concentration at which growth counts as inhibited. Read a high MIC as a less susceptible organism.

Common to all, as to format: functional
Assay [1] concerns Streptococcus pneumoniae. As to the kind of experiment: Antibacterial activity against Streptococcus pneumoniae ATCC 49619 by broth microdilution method. The essentials:
(§1)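 MICs by CLSI M07-A7 broth microdilution in cation-adjusted Mueller-Hinton medium. For S. pneumoniae the medium was supplemented with 5% lysed horse blood. CLSI quality control strains were run alongside as appropriate.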

Another assay deals with Haemophilus influenzae. As to the kind of experiment: Antibacterial activity against Haemophilus influenzae by broth microdilution method. In a few lines:
as §1
(In general: Dilution methods test growth across graded concentrations, often in twofold steps.)

In another assay the test system is Moraxella catarrhalis. The experiment in a line: Antibacterial activity against Moraxella catarrhalis by broth microdilution method. The essentials:
as §1

Another assay relates to Escherichia coli. As to the kind of experiment: Antibacterial activity against ciprofloxacin-resistant Escherichia coli by broth microdilution method. In a few lines: (§2)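 CLSI M07-A7 broth microdilution MIC. Medium was cation-adjusted Mueller-Hinton broth. For S. pneumoniae it was Mueller-Hinton supplemented with 5% lysed horse blood. CLSI quality-control strains were included as appropriate.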

Another assay relates to Serratia marcescens. As to the kind of experiment: Antibacterial activity against Serratia marcescens by broth microdilution method. The essentials:
as §1

For a further assay, the system named is Proteus mirabilis. As to the kind of experiment: Antibacterial activity against Proteus mirabilis by broth microdilution method. In a few lines: as §1
In the next assay the test system is Citrobacter freundii. The experiment in a line: Antibacterial activity against Citrobacter freundii by broth microdilution method. The essentials:
as §1

The test system of assay [2] is Streptococcus pneumoniae. The experiment in a line: Antibacterial activity against ciprofloxacin-resistant Streptococcus pneumoniae by broth microdilution method. The essentials:
as §2

In assay [3] the test system is Staphylococcus epidermidis. The experiment in a line: Antibacterial activity against methicillin-susceptible Staphylococcus epidermidis by broth microdilution method.
The subject of assay [4] is Staphylococcus epidermidis. The experiment in a line: Antibacterial activity against methicillin-resistant Staphylococcus epidermidis by broth microdilution method.
Assay [5] has as its system Staphylococcus epidermidis. The experiment in a line: Antibacterial activity against methicillin-, ciprofloxacin-resistant Staphylococcus epidermidis by broth microdilution method.
A further assay has as its system Enterobacter cloacae. The experiment in a line: Antibacterial activity against Enterobacter cloacae by broth microdilution method.
The next assay has as its system Klebsiella aerogenes. The experiment in a line: Antibacterial activity against Enterobacter aerogenes by broth microdilution method. In a few lines: as §1
The test system of another assay is Klebsiella pneumoniae. The experiment in a line: Antibacterial activity against Klebsiella pneumoniae by broth microdilution method. The essentials: as §1
For the next assay, the system named is Providencia stuartii. The experiment in a line: Antibacterial activity against Providencia stuartii by broth microdilution method. In a few lines:
as §1

The next assay deals with Pseudomonas aeruginosa. The experiment in a line: Antibacterial activity against Pseudomonas aeruginosa ATCC 27853 by broth microdilution method. The essentials: as §1
In assay [6] the test system is Staphylococcus aureus. As to the kind of experiment: Antibacterial activity against Staphylococcus aureus […] by broth microdilution method. In a few lines:
as §2

The subject of assay [7] is Staphylococcus aureus. The experiment in a line: Antibacterial activity against methicillin-susceptible Staphylococcus aureus by broth microdilution method.
Assay [8] concerns Staphylococcus aureus. As to the kind of experiment: Antibacterial activity against methicillin-resistant Staphylococcus aureus by broth microdilution method. The essentials:
as §2

For assay [9], the system named is Staphylococcus aureus. As to the kind of experiment: Antibacterial activity against methicillin-, ciprofloxacin-resistant Staphylococcus aureus by broth microdilution method. The essentials: as §2
For a further assay, the system named is Enterococcus faecalis. The experiment in a line: Antibacterial activity against Enterococcus faecalis ATCC 29212 by broth microdilution method. In a few lines: as §1
The next assay has as its system Enterococcus faecium. The experiment in a line: Antibacterial activity against Enterococcus faecium by broth microdilution method. In a few lines: as §1

SMILES strings stand for the structures. Values after ≈ are worked out from the molar mass of the structure shown.

In the case of `CO/N=C1\CN(c2nc3c(cc2F)c(=O)c(C(=O)O)cn3C2CC2)CC1CN` (configuration not stated) [GEMIFLOXACIN], the MIC50 was 0.03 µg/mL (≈ 0.077 µM) in the assay with Streptococcus pneumoniae [1]; at most 0.004 µg/mL in the assay on Haemophilus influenzae; at most 0.015 µg/mL with Moraxella catarrhalis; 32 µg/mL (≈ 82.2 µM) in the assay with Escherichia coli; 0.25 µg/mL (≈ 0.642 µM) in the assay with Serratia marcescens; 0.12 µg/mL (≈ 0.308 µM) against Proteus mirabilis. Moreover, in the assay on Citrobacter freundii, the MIC50 is 1 µg/mL (≈ 2.57 µM). Besides, the MIC90 was 0.5 µg/mL (≈ 1.28 µM) against Streptococcus pneumoniae [1]; 0.008 µg/mL (≈ 0.0205 µM) with Haemophilus influenzae; at most 0.015 µg/mL with Moraxella catarrhalis; 64 µg/mL (≈ 164 µM) in the assay with Escherichia coli; 0.5 µg/mL (≈ 1.28 µM) in the assay on Serratia marcescens; 0.25 µg/mL (≈ 0.642 µM) against Proteus mirabilis. The compound also displayed an MIC90 in the assay on Citrobacter freundii above 4 µg/mL. Further, in the assay on Moraxella catarrhalis, the MIC is at most 0.015 µg/mL.

Turning to `C[C@H]1COc2c(N3CCN(C)CC3)c(F)cc3c(=O)c(C(=O)O)cn1c23.C[C@H]1COc2c(N3CCN(C)CC3)c(F)cc3c(=O)c(C(=O)O)cn1c23.O` [LEVOFLOXACIN], the MIC50 was 16 µg/mL in the assay with Streptococcus pneumoniae [2]; 0.12 µg/mL in [3]; 8 µg/mL in [4]; 16 µg/mL in assay [5]; 16 µg/mL in the assay on Escherichia coli; 0.06 µg/mL against Enterobacter cloacae. Moreover, the MIC50 in the assay on Klebsiella aerogenes is 0.06 µg/mL; against Klebsiella pneumoniae it was 0.06 µg/mL; against Providencia stuartii, 16 µg/mL; in the assay with Pseudomonas aeruginosa it was 0.5 µg/mL. Besides, the MIC90 against Streptococcus pneumoniae [2] was 64 µg/mL; in assay [3] it was 0.25 µg/mL; in assay [4], 16 µg/mL; in assay [5] it was 16 µg/mL; against Escherichia coli it was 64 µg/mL; against Enterobacter cloacae, 0.12 µg/mL. Besides, the MIC90 against Klebsiella aerogenes is 0.06 µg/mL; in the assay on Klebsiella pneumoniae, 0.12 µg/mL; in the assay on Providencia stuartii it was 64 µg/mL; against Pseudomonas aeruginosa it was 2 µg/mL. Besides, the MIC in assay [3] was found to be 0.12 µg/mL; against Pseudomonas aeruginosa, 0.5 µg/mL.

In the assay with Streptococcus pneumoniae [1], `CC1(C)S[C@@H]2[C@H](NC(=O)Cc3ccccc3)C(=O)N2[C@H]1C(=O)O` [PENICILLIN G] returned an MIC50 of 0.06 µg/mL (≈ 0.179 µM) and an MIC90 of 2 µg/mL (≈ 5.98 µM).

Turning to `CN[C@H](CC(C)C)C(=O)N[C@H]1C(=O)N[C@@H](CC(N)=O)C(=O)N[C@H]2C(=O)N[C@H]3C(=O)N[C@H](C(=O)N[C@H](C(=O)O)c4cc(O)cc(O)c4-c4cc3ccc4O)[C@H](O)c3ccc(c(Cl)c3)Oc3cc2cc(c3O[C@@H]2O[C@H](CO)[C@@H](O)[C@H](O)[C@H]2O[C@H]2C[C@](C)(N)[C@H](O)[C@H](C)O2)Oc2ccc(cc2Cl)[C@H]1O` [VANCOMYCIN], the MIC50 against Staphylococcus aureus [6] was 1 µg/mL (≈ 0.69 µM); with Staphylococcus aureus [7] it was 1 µg/mL (≈ 0.69 µM); against Staphylococcus aureus [8] it was 1 µg/mL (≈ 0.69 µM); against Staphylococcus aureus [9], 1 µg/mL (≈ 0.69 µM); in assay [3], 2 µg/mL (≈ 1.38 µM); in [4] it was 2 µg/mL (≈ 1.38 µM). In addition, the MIC50 in assay [5] was 2 µg/mL (≈ 1.38 µM); in the assay with Enterococcus faecalis it was 2 µg/mL (≈ 1.38 µM); against Enterococcus faecium, above 16 µg/mL. The MIC90 in the assay with Staphylococcus aureus [6] is 1 µg/mL (≈ 0.69 µM); in the assay with Staphylococcus aureus [7], 2 µg/mL (≈ 1.38 µM); against Staphylococcus aureus [8], 1 µg/mL (≈ 0.69 µM); with Staphylococcus aureus [9], 1 µg/mL (≈ 0.69 µM); in assay [3], 2 µg/mL (≈ 1.38 µM); in assay [4], 2 µg/mL (≈ 1.38 µM). For the same compound, the MIC90 in assay [5] was 2 µg/mL (≈ 1.38 µM); against Enterococcus faecalis, above 16 µg/mL; against Enterococcus faecium, above 16 µg/mL.
